The list is not random: actives were taken first. Their share in the collection is about 1.4%.
ATG4B inh: inhibitors of human ATG4B cysteine protease; Q9Y4P1; 340,000 tested, 0.51% active; inhibition, % at 8.33 µM; ATG4B cleavage of LC3-PLA2, NBD-HPC fluorescence, 1 h; AID 504462; in the data active = inhibition above about 40%
UCH37 inh: human UCH37 deubiquitinating enzyme inhibition | Q9Y5K5 | purified proteasome/UCH37, Ub-AMC cleavage fluorescence | inhibition, % (no concentration beside the values) | 330,000 tested, 0.33% active;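 active = mean inhibition over replicate wells above about 20%, limit read from the data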;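 note: 0% = compound-free wells with enzyme and 100% = wells lacking proteasome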
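assay system = human UCH37 enzyme supplied as purified proteasome complex | amount = proteasome at 0.15 nM in the dispensed enzyme solution | schedule = 30 min compound-proteasome preincubation then 25 min substrate reaction, room temperature | measured by = fluorescence, ex 355 nm, em 460 nm | benchmarks = no-proteasome wells (full inhibition) and compound-free wells (no inhibition)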
Rin1-Abl PPI inh: inhibitors of human Rin1-Abl protein interaction; TR-FRET Rin1/Abl binding, biochemical; inhibition, % at 7.35 µM; 360,000 tested, 0.4% active; in the data active = inhibition above about 5%, passing the limit was not always enough
Tb MetRS inh: Trypanosoma brucei MetRS inhibition. AID 624268. purified T. brucei MetRS, ATP depletion, Kinase-Glo luminescence. 360,000 tested, 0.4% active. inhibition, % at 11.9 µM;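 active = inhibition above a per-plate cutoff of the control wells' mean inhibition plus 3 SD, cut at about 5.5% in these data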;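 note: 0% = DMSO wells median and 100% = median of wells with control inhibitor compound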
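Test system – parasite MetRS enzyme · Reagent – substrates ATP, L-methionine and bulk Escherichia coli tRNA · Doses – 11.9 µM compound single dose, 0.9% DMSO · Times – 15 min enzyme-compound preincubation, 2 h reaction, 10 min detection, 25 °C · Signal – Kinase-Glo luminescence, ATP depletion format · Controls – DMSO-only wells as low control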
ATG4B conf: confirmation of human ATG4B inhibitors. inhibition, % at 8.33 µM. 320 tested, 92% active. ATG4B protease fluorescent substrate cleavage assay. shares compounds with ATG4B inh; in the data active = inhibition above about 39%
PLA2 counter: PLA2 (human) inhibition in ATG4B counter-screen; shares compounds with ATG4B inh; purified PLA2, NBD-C6-HPC fluorescence, 45 min; inhibition, % at 8.33 µM; 1,600 tested, 66% active; in the data active = inhibition above about 50%
UCH37 confirm: UCH37 Ub-AMC cleavage inhibition, confirmed. 480 tested, 27% active. inhibition, % at 20 µM. shares compounds with UCH37 inh. Proteasome-bound UCH37, Ub-AMC cleavage fluorescence. AID 624100;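 active = average inhibition over replicates above about 50%, so the earlier screening hit is confirmed, limit read from the data; inactive = the rest, counted as false positives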;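 note: based on cleavage rate fitted by regression over a 30 min kinetic read; 0% = proteasome plus Ub-AMC and 100% = Ub-AMC without proteasome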
Starred values were filed as active, the others as inactive.

O=C(N/N=C/c1coc2ccccc2c1=O)c1cccc([N+](=O)[O-])c1 was read as ATG4B inh 46*, Rin1-Abl PPI inh -1, Tb MetRS inh 0 and PLA2 counter -12.
CCCn1c(C)cc(C(=O)CN2C(=O)c3ccccc3C2=O)c1C was read as ATG4B inh -5, UCH37 inh -1, Rin1-Abl PPI inh -1 and Tb MetRS inh 0.
Screening CCN1/C(=C/C(C)=C/c2sc3ccccc3[n+]2CC)Sc2ccccc21 returned ATG4B inh 52*, UCH37 inh 28*, Rin1-Abl PPI inh -20, Tb MetRS inh -3, ATG4B conf 49*, PLA2 counter 37 and UCH37 confirm 22.
CN1C(=O)C(N=Nc2ccccc2C(=O)O)N(C)C1=S (stereo not given) was read as ATG4B inh 41*, Rin1-Abl PPI inh 0, Tb MetRS inh -1, ATG4B conf 70* and PLA2 counter 40.
For OC(c1cc(-c2cccc(Cl)c2)nc2ccccc12)C1CCCCN1 (stereo not given) the results were ATG4B inh 42*, UCH37 inh 3, Rin1-Abl PPI inh -2, Tb MetRS inh 1 and PLA2 counter 66*.
`COc1ccccc1NC(=O)c1ccc(NC(=O)CSc2n[nH]c(N)n2)cc1` gave ATG4B inh -20, Rin1-Abl PPI inh 0 and Tb MetRS inh 0.
For COc1ccccc1C1CC(c2cccs2)=Nc2ccccc2S1 (stereo not given) the results were ATG4B inh 1, UCH37 inh 3, Rin1-Abl PPI inh 0 and Tb MetRS inh 0.
CC1CC(C)CN(C(=O)c2ccc(S(=O)(=O)N3CC(C)CC(C)C3)cc2)C1 (stereo not given) was read as ATG4B inh 51*, UCH37 inh 1, Rin1-Abl PPI inh 1, Tb MetRS inh 0 and PLA2 counter 66*.
Screening CN(CCc1ccccc1)C(=O)c1ccc(NC(=O)Cc2ccc(NC(=O)C3CCCN(C(=O)C4CCC4)C3)cc2)cc1 (stereo not given) returned ATG4B inh -13, Rin1-Abl PPI inh 3 and Tb MetRS inh -1.
O=C(NNC(=S)Nc1ccccc1Cl)C1CC1 was read as ATG4B inh -4, UCH37 inh -1, Rin1-Abl PPI inh -2 and Tb MetRS inh 0.
COc1ccc2cc(C=NS(=O)(=O)c3ccc(C)cc3)n(C)c2c1 was read as ATG4B inh 83*, UCH37 inh 3, Rin1-Abl PPI inh -2, Tb MetRS inh 0 and PLA2 counter 75*.
For NC(=O)C1CCN(c2nc(-c3cccs3)cs2)CC1 the results were ATG4B inh 45*, Rin1-Abl PPI inh 0, Tb MetRS inh 0 and PLA2 counter 54*.
Nc1cc(=O)[nH]c(SCC(=O)Nc2ccc(Cl)c(Cl)c2)n1 was read as ATG4B inh 5, UCH37 inh 7, Rin1-Abl PPI inh -7 and Tb MetRS inh 2.
COc1cc2ccccc2cc1C(=O)N(CCN(C)C)c1nc2ccc(C)cc2s1 was read as ATG4B inh 14, UCH37 inh 3, Rin1-Abl PPI inh 5 and Tb MetRS inh 0.
`COCc1ccc(C(=O)N2CCCC(C(=O)c3cc(F)ccc3F)C2)s1` (stereo not given) gave ATG4B inh 1, UCH37 inh 3, Rin1-Abl PPI inh 0 and Tb MetRS inh -1.
For CCOC(=O)Cn1c(=O)oc2cc(S(=O)(=O)N3CCC(N4CCCCC4)CC3)ccc21 the results were ATG4B inh -13, UCH37 inh 1, Rin1-Abl PPI inh -1 and Tb MetRS inh -1.
Screening Cc1ccc(-c2csc(NC(=O)C3CC(=O)N(Cc4ccco4)C3)n2)cc1 (stereo not given) returned ATG4B inh -15, UCH37 inh 5, Rin1-Abl PPI inh 4 and Tb MetRS inh 0.
Screening Cc1cc(NCc2ccc(F)cc2)nc2cc(Cl)ccc12 returned ATG4B inh 51*, UCH37 inh -14, Rin1-Abl PPI inh 0, Tb MetRS inh -1 and PLA2 counter 74*.
For O=C(NNC1=NS(=O)(=O)c2ccccc21)c1ccccc1 the results were ATG4B inh -3, UCH37 inh 9, Rin1-Abl PPI inh 0 and Tb MetRS inh -1.
Screening COc1ccc(-c2cc(=Nc3ccc(C(=O)O)cc3)c3cc(C)ccc3o2)cc1 returned ATG4B inh 41*, UCH37 inh -34, Rin1-Abl PPI inh 5, Tb MetRS inh 1 and PLA2 counter 54*.
Screening O=C(Nc1nc(-c2ccccc2)cs1)NC1CCCCC1 returned ATG4B inh 58*, UCH37 inh 3, Rin1-Abl PPI inh -1, Tb MetRS inh -1 and PLA2 counter 66*.
COc1cccc(-n2c(SCc3cc(=O)oc4cc(O)c(O)cc34)nc3ccccc3c2=O)c1 was read as ATG4B inh 99*, UCH37 inh -2, Rin1-Abl PPI inh -4, Tb MetRS inh 1 and PLA2 counter 100*.
O=[N+]([O-])c1cccc(-c2csc(Nc3ccccc3)n2)c1 was read as ATG4B inh 6, UCH37 inh 7, Rin1-Abl PPI inh -1 and Tb MetRS inh -1.
Cc1ccc(-n2cnn(-c3ccc([N+](=O)[O-])cc3[N+](=O)[O-])c2=O)cc1 was read as ATG4B inh 0, UCH37 inh 3, Rin1-Abl PPI inh -3 and Tb MetRS inh -1.
For Cc1ccc(NC(=O)COC(=O)c2sccc2C)cc1S(=O)(=O)N1CCOCC1 the results were ATG4B inh -9, UCH37 inh 0, Rin1-Abl PPI inh 1 and Tb MetRS inh -1.
Screening C/C(=N/NC(=O)c1cc2ccccc2cc1O)C1C(=O)c2ccccc2C1=O returned ATG4B inh 49*, Rin1-Abl PPI inh -4, Tb MetRS inh 0, ATG4B conf 73* and PLA2 counter 26.
O=C(NCc1cccc(F)c1)c1ccc(N2C(=O)Cn3c(cc4sccc43)C2=O)cc1 was read as ATG4B inh 41*, UCH37 inh 2, Rin1-Abl PPI inh -1, Tb MetRS inh -1 and PLA2 counter 34.
Screening CCOC(=O)NC(=O)CSc1nc2ccccc2[nH]1 returned ATG4B inh -2, UCH37 inh 4, Rin1-Abl PPI inh -3 and Tb MetRS inh 0.
CC(C)(C)c1ccc2c(c1)C(=O)c1ccccc1C2=O was read as ATG4B inh 45*, UCH37 inh 5, Rin1-Abl PPI inh 0, Tb MetRS inh 0, ATG4B conf 67* and PLA2 counter 38.
Screening O=C1C(Nc2ccccc2)=C/C(=N/S(=O)(=O)c2cccs2)c2ccccc21 returned ATG4B inh 72*, Rin1-Abl PPI inh 1, Tb MetRS inh 3 and PLA2 counter 78*.
For O=C(COc1ccccc1Cl)N1CCN(c2ccccn2)CC1 the results were ATG4B inh 92*, UCH37 inh 0, Rin1-Abl PPI inh 1, Tb MetRS inh 0 and PLA2 counter -5.
